In ChEMBL document CHEMBL3046104, “Antifeedant diterpenoids against Tribolium castaneum from the stems and twigs of Ceriops tagal (Rhizophoraceae)” (Molecules, 2011):

Assays:
Tribolium castaneum [1] = test: Antifeedant activity against Tribolium castaneum (red flour beetle) assessed as reduction of food consumption after 3 days by flour disk bioassay relative to control; type: functional, organism-based
How it was run: (§1)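 Adult T. castaneum from a lab colony kept in the dark at 28–30 °C, 70%–80% RH, starved 24 h. Treated flour disks (36–39 mg) air-dried overnight, then equilibrated 48 h at 28–30 °C. Twenty unsexed, group-weighed adults per vial for 3 days; uneaten disk weighed against controls. Insect-free treated vials corrected for solvent evaporation. Six replicates; 10–1000 ppm; EC50 by linear regression.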

Tribolium castaneum [2] = test: Antifeedant activity against Tribolium castaneum (red flour beetle) assessed as reduction of food consumption at 1000 ppm after 3 days by flour disk bioassay relative to control; type: functional; how it was run: as §1
Tribolium castaneum [3] = test: Antifeedant activity against Tribolium castaneum (red flour beetle) assessed as reduction of food consumption at 300 ppm after 3 days by flour disk bioassay relative to control; type: functional; how it was run: as §1
Tribolium castaneum [4] = test: Antifeedant activity against Tribolium castaneum (red flour beetle) assessed as reduction of food consumption at 100 ppm after 3 days by flour disk bioassay relative to control; type: functional; how it was run: as §1
Tribolium castaneum [5] = test: Antifeedant activity against Tribolium castaneum (red flour beetle) assessed as reduction of food consumption at 30 ppm after 3 days by flour disk bioassay relative to control; type: functional; how it was run: as §1
Tribolium castaneum [6] = test: Antifeedant activity against Tribolium castaneum (red flour beetle) assessed as reduction of food consumption at 10 ppm after 3 days by flour disk bioassay relative to control; type: functional; how it was run: as §1

Row | SMILES | EC50 (Tribolium castaneum [1]) | level, % of control (Tribolium castaneum [2]) | level, % of control (Tribolium castaneum [3]) | level, % of control (Tribolium castaneum [4]) | level, % of control (Tribolium castaneum [5]) | level, % of control (Tribolium castaneum [6])
1 | C=C[C@@]1(C)CC[C@@]2(C)[C@@H](CC[C@@]3(C)[C@@H]2C=C(O)C(=O)[C@@]32CO2)C1 [TAGALSIN A] | 375.3 ppm | 40.05% | 53.15% | 73.43% | 88.28% | 97.56%
2 | C=C[C@@]1(C)CC[C@@]2(C)[C@@H](CC[C@@]3(C)[C@@H]2C=C(O)C(=O)[C@]32CO2)C1 [TAGALSIN B] | 277.6 ppm | 38.85% | 47.65% | 65.32% | 84.17% | 95.23%
3 | C=C[C@@]1(C)CC[C@@]2(C)[C@@H](CC[C@](C)(C(C)=O)[C@@H]2CC(=O)O)C1 [TAGALSIN H] | 285.4 ppm | 35.41% | 49.12% | 63.26% | 73.72% | 92.86%
4 | CC(=O)O[C@@H]1C[C@H](O)[C@@]23CO[C@@H](O)[C@]1(C)[C@@H]2C[C@@H](O)[C@]1(C)[C@@H]3C(=O)[C@H](OC(C)=O)[C@@]2(C)[C@H](c3ccoc3)C[C@H]3O[C@]321 [TOOSENDANIN] | 66 ppm | – | – | – | – | –
